Measurements reported in ChEMBL document CHEMBL1781892, “Microwave assisted synthesis and structure-activity relationship of 4-hydroxy-N'-[1-phenylethylidene]-2H/2-methyl-1,2-benzothiazine-3-carbohydrazide 1,1-dioxides as anti-microbial agents” (2011).

Experiments:
[1] = tested on: Aspergillus niger; assay: Antifungal activity against Aspergillus niger using 1 x 10^5 spore/100 uL after 72 hrs by microdilution method; type: functional
[2] = tested on: Aspergillus flavus; assay: Antifungal activity against Aspergillus flavus using 1 x 10^5 spore/100 uL after 72 hrs by microdilution method; type: functional
[3] = tested on: Aspergillus fumigatus; assay: Antifungal activity against Aspergillus fumigatus using 1 x 10^5 spore/100 uL after 72 hrs by microdilution method; type: functional
[4] = tested on: Trichoderma viride; assay: Antifungal activity against Trichoderma viride using 1 x 10^5 spore/100 uL after 72 hrs by microdilution method; type: functional
[5] = Antifungal activity against Trichoderma reesei using 1 x 10^5 spore/100 uL after 72 hrs by microdilution method; type: functional
In short: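 Spores washed from malt agar cultures with sterile 0.85% saline plus 0.1% Tween 80, adjusted to about 1.0×10^5 per 100 µl well. Compounds from a 1 mg/ml DMSO stock were serially diluted in malt broth with inoculum in 96-well plates and incubated 72 h at 28 °C. MIC is the lowest concentration with no visible growth under a binocular microscope. DMSO served as negative control.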

[6] = tested on: Curvularia australiensis; assay: Antifungal activity against Drechslera australiensis using 1 x 10^5 spore/100 uL after 72 hrs by microdilution method; type: functional
[7] = tested on: Aspergillus niger; assay: Antifungal activity against Aspergillus niger using 1 x 10^5 spore/100 uL assessed as 99.5% fungal killing of original inoculum after 72 hrs by microdilution method; type: functional
[8] = tested on: Aspergillus flavus; assay: Antifungal activity against Aspergillus flavus using 1 x 10^5 spore/100 uL assessed as 99.5% fungal killing of original inoculum after 72 hrs by microdilution method; type: functional
[9] = tested on: Aspergillus fumigatus; assay: Antifungal activity against Aspergillus fumigatus using 1 x 10^5 spore/100 uL assessed as 99.5% fungal killing of original inoculum after 72 hrs by microdilution method; type: functional
[10] = tested on: Trichoderma viride; assay: Antifungal activity against Trichoderma viride using 1 x 10^5 spore/100 uL assessed as 99.5% fungal killing of original inoculum after 72 hrs by microdilution method; type: functional
[11] = Antifungal activity against Trichoderma reesei using 1 x 10^5 spore/100 uL assessed as 99.5% fungal killing of original inoculum after 72 hrs by microdilution method; type: functional
[12] = tested on: Curvularia australiensis; assay: Antifungal activity against Drechslera australiensis using 1 x 10^5 spore/100 uL assessed as 99.5% fungal killing of original inoculum after 72 hrs by microdilution method; type: functional
[13] = tested on: Bacillus cereus; assay: Antibacterial activity against Bacillus cereus using 1 x 10^4 CFU/ml inoculum after 24 hrs by microdilution method; type: functional
[14] = tested on: Bacillus subtilis; assay: Antibacterial activity against Bacillus subtilis using 1 x 10^4 CFU/ml inoculum after 24 hrs by microdilution method; type: functional
[15] = tested on: Bacillus thuringiensis; assay: Antibacterial activity against Bacillus thuringiensis using 1 x 10^4 CFU/ml inoculum after 24 hrs by microdilution method; type: functional
[16] = tested on: Staphylococcus aureus; assay: Antibacterial activity against Staphylococcus aureus using 1 x 10^4 CFU/ml inoculum after 24 hrs by microdilution method; type: functional
[17] = tested on: Escherichia coli; assay: Antibacterial activity against Escherichia coli using 1 x 10^4 CFU/ml inoculum after 24 hrs by microdilution method; type: functional
[18] = tested on: Pseudomonas aeruginosa; assay: Antibacterial activity against Pseudomonas aeruginosa using 1 x 10^4 CFU/ml inoculum after 24 hrs by microdilution method; type: functional
[19] = tested on: Salmonella typhi; assay: Antibacterial activity against Salmonella typhi using 1 x 10^4 CFU/ml inoculum after 24 hrs by microdilution method; type: functional, Salmonella enterica subsp. enterica serovar Typhi

Compound | MIC [1] | MIC [2] | MIC [3] | MIC [4] | MIC [5] | MIC [6] | MFC [7] | MFC [8] | MFC [9] | MFC [10] | MFC [11] | MFC [12] | MIC [13] | MIC [14] | MIC [15] | MIC [16] | MIC [17] | MIC [18] | MIC [19]
C/C(=N\NC(=O)C1=C(O)c2ccccc2S(=O)(=O)N1C)c1ccc(F)cc1F | 76.5 ×10⁻² umol | 76.3 ×10⁻² umol | 69.6 ×10⁻² umol | 72.1 ×10⁻² umol | 68.4 ×10⁻² µmol | 72.1 ×10⁻² umol | 143.6 ×10⁻² umol | 149.4 ×10⁻² umol | 140.1 ×10⁻² umol | 143 ×10⁻² umol | 130 ×10⁻² µmol | 144.2 ×10⁻² umol | 7.5 ×10⁻² umol | 7.8 ×10⁻² umol | 8 ×10⁻² umol | 27.6 ×10⁻² umol | 28.9 ×10⁻² umol | 30.5 ×10⁻² umol | 33.1 ×10⁻² umol
C/C(=N\NC(=O)C1=C(O)c2ccccc2S(=O)(=O)N1)c1ccc(N)cc1 | 83.8 ×10⁻² umol | 82.9 ×10⁻² umol | 74 ×10⁻² umol | 71.3 ×10⁻² umol | 70.3 ×10⁻² µmol | 70 ×10⁻² umol | 177.5 ×10⁻² umol | 175.9 ×10⁻² umol | 150.1 ×10⁻² umol | 142.8 ×10⁻² umol | 138 ×10⁻² µmol | 129.5 ×10⁻² umol | 6.2 ×10⁻² umol | 6 ×10⁻² umol | 6.1 ×10⁻² umol | 20.5 ×10⁻² umol | 22.9 ×10⁻² umol | 24.5 ×10⁻² umol | 27.7 ×10⁻² umol
COc1cccc(/C(C)=N/NC(=O)C2=C(O)c3ccccc3S(=O)(=O)N2C)c1 | 90.1 ×10⁻² umol | 92.6 ×10⁻² umol | 85.7 ×10⁻² umol | 80.5 ×10⁻² umol | 79.6 ×10⁻² µmol | 81.7 ×10⁻² umol | 190 ×10⁻² umol | 188.9 ×10⁻² umol | 168.2 ×10⁻² umol | 160.4 ×10⁻² umol | 159 ×10⁻² µmol | 154.8 ×10⁻² umol | 7 ×10⁻² umol | 7.7 ×10⁻² umol | 7.8 ×10⁻² umol | 24.1 ×10⁻² umol | 25.6 ×10⁻² umol | 26.8 ×10⁻² umol | 29.4 ×10⁻² umol
C/C(=N\NC(=O)C1=C(O)c2ccccc2S(=O)(=O)N1)c1ccccc1O | >100 ×10⁻² umol | >100 ×10⁻² umol | >100 ×10⁻² umol | >100 ×10⁻² umol | > 100 ×10⁻² µmol | >100 ×10⁻² umol | >200 ×10⁻² umol | >200 ×10⁻² umol | >200 ×10⁻² umol | >200 ×10⁻² umol | > 200 ×10⁻² µmol | >200 ×10⁻² umol | 4.2 ×10⁻² umol | 4.4 ×10⁻² umol | 4.1 ×10⁻² umol | 17.8 ×10⁻² umol | 19.9 ×10⁻² umol | 20.6 ×10⁻² umol | 22.7 ×10⁻² umol
C/C(=N\NC(=O)C1=C(O)c2ccccc2S(=O)(=O)N1C)c1ccccc1O | >100 ×10⁻² umol | >100 ×10⁻² umol | >100 ×10⁻² umol | >100 ×10⁻² umol | > 100 ×10⁻² µmol | >100 ×10⁻² umol | >200 ×10⁻² umol | >200 ×10⁻² umol | >200 ×10⁻² umol | >200 ×10⁻² umol | > 200 ×10⁻² µmol | >200 ×10⁻² umol | 4 ×10⁻² umol | 4.2 ×10⁻² umol | 4 ×10⁻² umol | 17.7 ×10⁻² umol | 19.6 ×10⁻² umol | 20.2 ×10⁻² umol | 22.3 ×10⁻² umol
C/C(=N\NC(=O)C1=C(O)c2ccccc2S(=O)(=O)N1C)c1ccc(N)cc1 | 83.7 ×10⁻² umol | 82.9 ×10⁻² umol | 73.6 ×10⁻² umol | 71.1 ×10⁻² umol | 68 ×10⁻² µmol | 69.8 ×10⁻² umol | 167 ×10⁻² umol | 166.3 ×10⁻² umol | 151.6 ×10⁻² umol | 142 ×10⁻² umol | 136 ×10⁻² µmol | 133.7 ×10⁻² umol | 6.2 ×10⁻² umol | 6.2 ×10⁻² umol | 6.3 ×10⁻² umol | 20.4 ×10⁻² umol | 22.4 ×10⁻² umol | 24.3 ×10⁻² umol | 27.5 ×10⁻² umol
